In paper PMC5621765 (Nature biomedical engineering, 2017):
Values belong to the molecule of their own block, whether it stands above or below them.

How the values were obtained:
[1] = tested on: OVCAR-8 conditioned media; assay: Cleavage of MMP9 substrate by OVCAR-8 conditioned media; type: biochemical, human
mouse MMP9 = mouse MMP9 (Mus musculus, UniProt P41245); assay: Cleavage of substrate by mouse MMP9; type: biochemical
OVCAR-8 tumour nodules = assay: HE4 blood ELISA in orthotopic OVCAR-8 ovarian cancer model; type: in vivo, mouse; settings: blood biomarker, plasma ELISA; n = 10
How it was run: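 Female NCr nude mice, 3–4 weeks old, were injected intraperitoneally with 2 × 10⁶ luciferase-expressing OVCAR-8 cells; tumour burden was followed by IVIS luminescence. About 200 μL blood was spiked with EDTA to a final 5 mM and cells were pelleted. Plasma was stored at -20 °C, then HE4 measured by quantikine ELISA per kit protocol.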

mouse MMP9, sequence (P41245 108-730): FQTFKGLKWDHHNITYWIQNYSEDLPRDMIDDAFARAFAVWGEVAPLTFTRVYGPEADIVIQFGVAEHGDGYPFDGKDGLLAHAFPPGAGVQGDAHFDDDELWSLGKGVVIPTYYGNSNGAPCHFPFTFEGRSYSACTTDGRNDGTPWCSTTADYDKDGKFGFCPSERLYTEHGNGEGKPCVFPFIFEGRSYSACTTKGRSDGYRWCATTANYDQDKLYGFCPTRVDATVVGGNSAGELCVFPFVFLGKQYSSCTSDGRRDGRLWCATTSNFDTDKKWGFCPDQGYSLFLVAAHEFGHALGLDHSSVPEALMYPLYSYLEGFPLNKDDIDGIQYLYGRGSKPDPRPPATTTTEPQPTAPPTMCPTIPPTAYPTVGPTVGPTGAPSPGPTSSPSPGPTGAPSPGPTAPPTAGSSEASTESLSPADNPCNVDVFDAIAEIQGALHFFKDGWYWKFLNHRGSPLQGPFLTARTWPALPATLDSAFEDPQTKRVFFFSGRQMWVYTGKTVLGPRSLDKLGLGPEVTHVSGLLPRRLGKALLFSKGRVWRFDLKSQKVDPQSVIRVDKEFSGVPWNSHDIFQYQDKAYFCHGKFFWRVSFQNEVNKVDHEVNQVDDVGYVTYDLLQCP

Molecule: CNC(=O)[C@@H](NC(=O)[C@H](CC(C)C)[C@H](O)C(=O)NO)C(C)(C)C [Marimistat, reference compound]
inhibition of cleavage of MMP9 substrate by OVCAR-8 conditioned media [1]: can be inhibited

cleavage by mouse MMP9 (mouse MMP9): cleaves
Molecule: 5FAM-GGPLGVRGKK(CPQ2)-PEG2-C [MMP9 substrate]
cleavage by OVCAR-8 conditioned media [1]: can cleave

B1: HE4: clinical blood biomarker secreted by OVCAR-8 cells, measured by ELISA as comparator diagnostic (protein, UniProt Q14508 31-124, looked up)
WAP four-disulfide core …: EKTGVCPELQADQNCTQECVSDSECADNLKCCSAGCATFCSLPNDKEGSCPQVNINFPQLGLCRDQCQVDSQCPGQMKCCRNGCGKVSCVTPNF
ROC-AUC at 2-weeks (OVCAR-8 tumour nodules): 0.51 | ROC-AUC at 3-weeks (OVCAR-8 tumour nodules): 0.93
